Measurements taken from ChEMBL document CHEMBL4257459, “Synergistic antifungal effect of cyclized chalcone derivatives and fluconazole against Candida albicans” (2017).
≈ marks a conversion by molar mass, not a printed value.

Tests used:
Candida albicans [1] = test: Inhibition of ABC efflux pumps in fluconazole resistant Candida albicans 167-2 assessed as reduction in energy-dependent rhodamine 6G efflux in presence of 0.1 M glucose after 25 mins […] relative to control
Candida albicans [2] = test: Antifungal activity against fluconazole susceptible Candida albicans 0079gr in presence of fluconazole by CLSI protocol based broth microdilution method; type: functional
Candida albicans [3] = test: Inhibition of ABC efflux pumps in fluconazole susceptible Candida albicans 0079gr assessed as reduction in energy-dependent rhodamine 6G efflux in presence of 0.1 M glucose after 25 mins by fluorescence assay relative to control
Summary of the method: (§1)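 Cells grown in TSB at 37 °C for 8 h, washed, resuspended in glucose-free PBS at 1 × 10^8 cells. De-energized 45 min with 5 mM deoxyglucose plus 5 mM dinitrophenol. […] Washed, sampled 5–25 min, then 0.1 M glucose added. Absorbance 527 nm, R6G from standard curve.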

Candida albicans [4] = test: Antifungal activity against fluconazole resistant Candida albicans 167-1 in presence of fluconazole by CLSI protocol based broth microdilution method; type: functional
Summary of the method: (§2)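 Checkerboard-style combination with fluconazole at a 1 : 1 ratio, over concentrations 2–4 fold below each agent's MIC alone, by CLSI broth microdilution. Fractional inhibitory concentration index calculated and interpreted as synergy (<0.5), additive (0.5–1), indifferent or antagonistic.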

Candida albicans [5] = test: Antifungal activity against fluconazole susceptible Candida albicans 004gr in presence of fluconazole by CLSI protocol based broth microdilution method; type: functional
Candida albicans [6] = test: Antifungal activity against fluconazole resistant Candida albicans 167-1 by CLSI protocol based broth microdilution method; type: functional
Summary of the method: (§3)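 Broth microdilution per CLSI M27-A3 against clinical C. albicans isolates. Strains sub-cultured at least twice on Tryptone Soya Agar, 37 °C, 48 h. Compounds dissolved in DMSO at 2000 μg mL–1 stock. Fluconazole positive control, plus culture, media and vehicle controls. Run in duplicate; MIC in μg mL–1.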

Candida albicans [7] = test: Antifungal activity against fluconazole resistant Candida albicans A171 by CLSI protocol based broth microdilution method; type: functional; summary of the method: as §3
Candida albicans [8] = test: Inhibition of ABC efflux pumps in fluconazole resistant Candida albicans A171 assessed as reduction in energy-dependent rhodamine 6G efflux in presence of 0.1 M glucose after 25 mins by fluorescence assay relative to control; summary of the method: as §1
Candida albicans [9] = test: Antifungal activity against fluconazole susceptible Candida albicans 002B1 in presence of fluconazole by CLSI protocol based broth microdilution method; type: functional
Candida albicans [10] = test: Antifungal activity against fluconazole susceptible Candida albicans 003gr by CLSI protocol based broth microdilution method; type: functional
Summary of the method: (§4)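 Clinical isolates and control strain subcultured at least twice on TSA, 37 °C, 48 h. MICs by CLSI M27-A3 broth microdilution; compounds dissolved in DMSO to 2000 μg mL–1 stock. Fluconazole positive control, culture, media and DMSO vehicle controls in each run. Duplicate experiments; MIC in μg mL–1.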

Candida albicans [11] = test: Down regulation of ERG11 gene expression in fluconazole resistant Candida albicans A171 at MIC after 2 hrs by qRT PCR analysis relative to control; type: functional
Summary of the method: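 Cells exposed 2 h to test agents at MIC. Total RNA isolated, cDNA synthesized, qPCR for ERG11 with ACT1 as endogenous control. Triplicate independent experiments, reported as mean ± standard deviation.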

Candida albicans [12] = test: Antifungal activity against fluconazole susceptible Candida albicans 004B1 by CLSI protocol based broth microdilution method; type: functional; summary of the method: as §4
Candida albicans [13] = test: Down regulation of ERG11 gene expression in fluconazole susceptible Candida albicans ATCC 90028 at MIC after 2 hrs by qRT PCR analysis relative to control; type: functional
Summary of the method: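 Cells exposed to compound at MIC for 2 h; total RNA isolated, cDNA synthesised, ERG11 measured by real-time qPCR with ACT1 as endogenous control. Triplicate independent experiments; mean ± standard deviation.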

Candida albicans [14] = test: Inhibition of ABC efflux pumps in fluconazole susceptible Candida albicans 003gr assessed as reduction in energy-dependent rhodamine 6G efflux in presence of 0.1 M glucose after 25 mins […] relative to control
Candida albicans [15] = test: Inhibition of ergosterol biosynthesis in fluconazole resistant Candida albicans A171 at 0.5 to 1 times MIC relative to control; type: functional
Summary of the method: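 Total sterols quantified by alcoholic KOH extraction in cells grown in 50 ml TSB with compounds at MIC and ½ MIC; untreated and 8 μg mL–1 fluconazole controls. Spectral scan; ergosterol content from A281.5 and A230 absorbances, dilution factor and pellet weight, correcting for 24(28) DHE.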

Candida albicans [16] = test: Antifungal activity against fluconazole susceptible Candida albicans 004B1 in presence of fluconazole by CLSI protocol based broth microdilution method; type: functional
Candida albicans [17] = test: Inhibition of ergosterol biosynthesis in fluconazole susceptible Candida albicans ATCC 90028 at 0.5 to 1 times MIC relative to control; type: functional
Summary of the method: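 ATCC90028 grown in 50 ml TSB with MIC and ½ MIC of compound; untreated and 8 μg mL–1 fluconazole controls. Sterols extracted by alcoholic KOH method and spectrophotometrically scanned; ergosterol % calculated from A281.5 and A230 (E values 290 and 518) with dilution factor, per pellet weight.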

Candida albicans [18] = test: Inhibition of ABC efflux pumps in fluconazole susceptible Candida albicans 004B1 assessed as reduction in energy-dependent rhodamine 6G efflux in presence of 0.1 M glucose after 25 mins by fluorescence assay relative to control; summary of the method: as §1
Candida albicans [19] = test: Inhibition of ABC efflux pumps in fluconazole susceptible Candida albicans 002B1 assessed as reduction in energy-dependent rhodamine 6G efflux in presence of 0.1 M glucose after 25 mins […] relative to control
Candida albicans [20] = test: Antifungal activity against fluconazole resistant Candida albicans A171 in presence of fluconazole by CLSI protocol based broth microdilution method; type: functional; summary of the method: as §2
Candida albicans [21] = test: Antifungal activity against fluconazole susceptible Candida albicans 004gr by CLSI protocol based broth microdilution method; type: functional; summary of the method: as §4
Candida albicans [22] = test: Antifungal activity against fluconazole resistant Candida albicans 167-2 in presence of fluconazole by CLSI protocol based broth microdilution method; type: functional; summary of the method: as §2
Candida albicans [23] = test: Antifungal activity against fluconazole susceptible Candida albicans 0079gr by CLSI protocol based broth microdilution method; type: functional; summary of the method: as §4
Candida albicans [24] = test: Antifungal activity against fluconazole resistant Candida albicans 167-2 by CLSI protocol based broth microdilution method; type: functional; summary of the method: as §3
Candida albicans [25] = test: Inhibition of ABC efflux pumps in fluconazole susceptible Candida albicans 004gr assessed as reduction in energy-dependent rhodamine 6G efflux in presence of 0.1 M glucose after 25 mins by fluorescence assay relative to control; summary of the method: as §1
Candida albicans [26] = test: Antifungal activity against Candida albicans ATCC 90028 in presence of fluconazole by CLSI protocol based broth microdilution method; type: functional
Candida albicans [27] = test: Inhibition of ABC efflux pumps in fluconazole resistant Candida albicans 167-1 assessed as reduction in energy-dependent rhodamine 6G efflux in presence of 0.1 M glucose after 25 mins […] relative to control
Candida albicans [28] = test: Antifungal activity against fluconazole susceptible Candida albicans 0072gr by CLSI protocol based broth microdilution method; type: functional; summary of the method: as §4
Candida albicans [29] = test: Antifungal activity against fluconazole susceptible Candida albicans 0072gr in presence of fluconazole by CLSI protocol based broth microdilution method; type: functional
Candida albicans [30] = test: Inhibition of ABC efflux pumps in fluconazole susceptible Candida albicans 0072gr assessed as reduction in energy-dependent rhodamine 6G efflux in presence of 0.1 M glucose after 25 mins […] relative to control
Candida albicans [31] = test: Antifungal activity against Candida albicans ATCC 90028 by CLSI protocol based broth microdilution method; type: functional; summary of the method: as §4
Candida albicans [32] = test: Antifungal activity against fluconazole susceptible Candida albicans 003gr in presence of fluconazole by CLSI protocol based broth microdilution method; type: functional
Candida albicans [33] = test: Antifungal activity against fluconazole susceptible Candida albicans 002B1 by CLSI protocol based broth microdilution method; type: functional; summary of the method: as §4

Structure (SMILES)	inhibition (Candida albicans [1]) [%]	fractional inhibitory concentration index (FICI) (Candida albicans [2])	inhibition (Candida albicans [3]) [%]	fractional inhibitory concentration index (FICI) (Candida albicans [4])	fractional inhibitory concentration index (FICI) (Candida albicans [5])	MIC (Candida albicans [6]) [µg/mL]	MIC (Candida albicans [7]) [µg/mL]	inhibition (Candida albicans [8]) [%]	fractional inhibitory concentration index (FICI) (Candida albicans [9])	MIC (Candida albicans [10]) [µg/mL]	fold change (FC) (Candida albicans [11])	MIC (Candida albicans [12]) [µg/mL]	fold change (FC) (Candida albicans [13])	inhibition (Candida albicans [14]) [%]	inhibition (INH) (Candida albicans [15])	fractional inhibitory concentration index (FICI) (Candida albicans [16])	inhibition (INH) (Candida albicans [17])	inhibition (Candida albicans [18]) [%]	inhibition (Candida albicans [19]) [%]	fractional inhibitory concentration index (FICI) (Candida albicans [20])	other results
O=C(/C=C/c1ccc(/C=C/C(=O)c2ccccc2)cc1)c1ccccc1	< 20	0.31 - 1.5	< 20	0.266 - 0.27	0.31 - 1.5	16 to 31 (≈ 47.3 to 91.6 µM)	16 to 31 (≈ 47.3 to 91.6 µM)	< 20	0.31 - 1.5	2 to 16 (≈ 5.91 to 47.3 µM)	1.25 - 10	2 to 16 (≈ 5.91 to 47.3 µM)	1.5 - 13	< 20	49 - 94%	0.31 - 1.5	66 - 99%	< 20	< 20	0.266 - 0.27	MIC (Candida albicans [21]): 2 to 16 µg/mL (≈ 5.91 to 47.3 µM); fractional inhibitory concentration index (FICI) (Candida albicans [22]): 0.266 - 0.27; MIC (Candida albicans [23]): 2 to 16 µg/mL (≈ 5.91 to 47.3 µM); MIC (Candida albicans [24]): 16 to 31 µg/mL (≈ 47.3 to 91.6 µM); inhibition (Candida albicans [25]): < 20%; fractional inhibitory concentration index (FICI) (Candida albicans [26]): 0.31 - 1.5; inhibition (Candida albicans [27]): < 20%; MIC (Candida albicans [28]): 2 to 16 µg/mL (≈ 5.91 to 47.3 µM); fractional inhibitory concentration index (FICI) (Candida albicans [29]): 0.31 - 1.5; inhibition (Candida albicans [30]): < 20%; MIC (Candida albicans [31]): 2 to 16 µg/mL (≈ 5.91 to 47.3 µM); fractional inhibitory concentration index (FICI) (Candida albicans [32]): 0.31 - 1.5; MIC (Candida albicans [33]): 2 to 16 µg/mL (≈ 5.91 to 47.3 µM)
c1ccc(-c2cc(-c3ccc(-c4cc(-c5ccccc5)n[nH]4)cc3)[nH]n2)cc1	< 20	0.63 - 1.5	< 20	0.531 - 2.27	0.63 - 1.5	31 to 125 (≈ 85.5 to 345 µM)	31 to 125 (≈ 85.5 to 345 µM)	< 20	0.63 - 1.5	2 to 16 (≈ 5.52 to 44.1 µM)	1.25 - 10	2 to 16 (≈ 5.52 to 44.1 µM)	1.5 - 13	< 20	49 - 94%	0.63 - 1.5	66 - 99%	< 20	< 20	0.531 - 2.27	MIC (Candida albicans [21]): 2 to 16 µg/mL (≈ 5.52 to 44.1 µM); fractional inhibitory concentration index (FICI) (Candida albicans [22]): 0.531 - 2.27; MIC (Candida albicans [23]): 2 to 16 µg/mL (≈ 5.52 to 44.1 µM); MIC (Candida albicans [24]): 31 to 125 µg/mL (≈ 85.5 to 345 µM); inhibition (Candida albicans [25]): < 20%; fractional inhibitory concentration index (FICI) (Candida albicans [26]): 0.63 - 1.5; inhibition (Candida albicans [27]): < 20%; MIC (Candida albicans [28]): 2 to 16 µg/mL (≈ 5.52 to 44.1 µM); fractional inhibitory concentration index (FICI) (Candida albicans [29]): 0.63 - 1.5; inhibition (Candida albicans [30]): < 20%; MIC (Candida albicans [31]): 2 to 16 µg/mL (≈ 5.52 to 44.1 µM); fractional inhibitory concentration index (FICI) (Candida albicans [32]): 0.63 - 1.5; MIC (Candida albicans [33]): 2 to 16 µg/mL (≈ 5.52 to 44.1 µM)
